In PubChem BioAssay:
Activity calls are given as the source filed them.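 Rule for the calls, unless noted: active = viability at or below 10% of carrier control in both of two separate runs; inconclusive = viability at or below 10% in only one of the two runs; inactive = the rest.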

Assays:
[1] = Her2 expression decrease, cell viability multiplex – SKBR3 breast tumor cells, AlphaScreen, ATP viability, primary screen (AID 461;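 active = Her2 level under about 52% in both replicate screens, with viability over 70% of control, limit read from the data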;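 for Her2 level: lower value means less Her2 protein in the cells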;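 for viability: percent of carrier control wells set as 100% viability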); conditions: SKBR3 Her2 protein level, 18-24 h, measured here: SKBR3 viability, ATP luminescence, at 10 µM
[2] = molecular target: Receptor tyrosine-protein kinase erbB-2 (Homo sapiens) (UniProt P04626); experiment: as above; conditions: 18-24 h, at 10 µM, stronger effect = lower value
Receptor tyrosine-protein kinase erbB-2 (Homo sapiens), sequence (P04626 whole entry, looked up): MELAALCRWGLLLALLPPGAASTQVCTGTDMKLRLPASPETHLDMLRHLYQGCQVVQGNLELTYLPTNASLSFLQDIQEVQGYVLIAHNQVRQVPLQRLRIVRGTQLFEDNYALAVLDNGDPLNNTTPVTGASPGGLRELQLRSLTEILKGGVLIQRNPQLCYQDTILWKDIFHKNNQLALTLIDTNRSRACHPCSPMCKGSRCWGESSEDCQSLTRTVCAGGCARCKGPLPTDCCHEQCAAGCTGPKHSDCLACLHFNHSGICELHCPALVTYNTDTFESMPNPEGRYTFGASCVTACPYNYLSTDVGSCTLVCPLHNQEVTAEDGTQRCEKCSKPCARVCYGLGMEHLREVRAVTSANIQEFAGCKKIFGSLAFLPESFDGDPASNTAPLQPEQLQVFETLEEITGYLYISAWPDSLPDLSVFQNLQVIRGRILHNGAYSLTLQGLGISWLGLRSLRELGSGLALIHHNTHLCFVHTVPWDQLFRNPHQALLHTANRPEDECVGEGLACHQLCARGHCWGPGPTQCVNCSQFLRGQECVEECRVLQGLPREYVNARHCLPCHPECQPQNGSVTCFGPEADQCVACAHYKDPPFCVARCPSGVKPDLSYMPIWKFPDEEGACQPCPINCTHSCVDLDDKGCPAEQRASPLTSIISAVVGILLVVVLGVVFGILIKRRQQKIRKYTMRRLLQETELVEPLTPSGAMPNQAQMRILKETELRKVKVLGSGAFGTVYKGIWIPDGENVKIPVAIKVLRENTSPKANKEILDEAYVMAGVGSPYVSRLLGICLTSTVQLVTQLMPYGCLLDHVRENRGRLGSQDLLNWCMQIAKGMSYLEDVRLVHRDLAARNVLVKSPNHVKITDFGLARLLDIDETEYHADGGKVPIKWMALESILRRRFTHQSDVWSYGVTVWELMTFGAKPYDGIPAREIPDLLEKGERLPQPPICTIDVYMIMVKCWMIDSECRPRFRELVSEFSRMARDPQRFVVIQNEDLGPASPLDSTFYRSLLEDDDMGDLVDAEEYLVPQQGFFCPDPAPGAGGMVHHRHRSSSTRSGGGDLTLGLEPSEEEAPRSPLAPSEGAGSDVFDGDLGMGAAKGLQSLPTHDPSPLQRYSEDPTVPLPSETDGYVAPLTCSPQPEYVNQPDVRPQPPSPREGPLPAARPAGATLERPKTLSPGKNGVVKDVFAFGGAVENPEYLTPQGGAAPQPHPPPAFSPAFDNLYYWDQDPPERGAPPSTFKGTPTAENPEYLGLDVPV

[3] = reduced viability of SK-BR-3 breast cancer cells – cell-based, 24 h, human, pilot screen (AID 572); conditions: SK-BR-3 viability, CellTiter-Glo luminescence, at 10 µM, stronger effect = lower value;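 note: compound exposure lasted between 18 and 24 h rather than exactly 24 h; 100% = carrier-treated control wells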
[4] = HUVEC growth inhibition – cell-based, human, primary screen (AID 575;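 active = viability at or below 30% in both replicate assays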;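 note: 100% = median of untreated cell wells with 0.1% DMSO on each plate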); conditions: HUVEC proliferation, CellTiter-Glo luminescence, 72 h; at 10 µM; stronger effect = lower value
In short: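 Timing: 72 h treatment at 37 °C; material: HUVEC primary cells; technique: CellTiter-Glo luminescence measuring cellular ATP; controls: vehicle and MePR control wells; measure: percent of median DMSO-control luminescence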

[5] = H69AR cell proliferation blockers – human, duplicate replicates, primary screen (AID 580;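 active = viability at or under a set limit in both replicates, limit being median viability minus 3 SD, cut at about 48% in these data, passing the limit was not always enough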;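 note: 100% = mean luminescence of untreated wells and 0% = no signal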); conditions: H69AR lung tumor cells viability, ATP luminescence, 72 h; at 10 µM; stronger effect = lower value
[6] = MRP1 drug-resistance reversers in H69AR cells – cell-based, doxorubicin co-treatment, pilot screen (AID 601;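 active = viability loss from added drug above about 55%, and viability with drug at most 40%, in both replicates, limit read from the data, passing the limit was not always enough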); conditions: CellTiter-Glo, 72 h, at 10 µM; for differential viability (reversal): stronger effect = higher value
[7] = yeast transport mutant growth inhibition pilot in 384-well plates, post-Golgi transport modulator project (AID 636; in the data active = inhibition above about 31%); conditions: absorbance 615 nm, about 18 h, stronger effect = higher value
[8] = growth suppression of yeast trafficking mutant, preliminary HTS, modulators of trafficking downstream of Golgi apparatus project, 1536-format plate, OD 615 nm (AID 637; in the data active = inhibition above about 30%); conditions: yeast transport mutant growth, absorbance 615 nm, 18 h; stronger effect = higher value
[9] = H69AR cells + 2 uM doxorubicin, measured here: viability with 2 uM doxorubicin, stronger effect = lower value
[10] = H69AR cells, compound alone cytotoxicity

Compound | viability [1] [%] | Her2 level [2] | viability [3] | viability [4] | viability [5] | differential viability (reversal) ([6]; H69AR cells + 2 uM doxorubicin) | viability [6, 9] [%] | viability [6, 10] [%] | inhibition [7] | inhibition [8]
O=C(CCC(=O)N(c1cccc(F)c1)C(C(=O)NC1CCCC1)c1ccncc1)Nc1cccnc1 (stereo not given) | 100 | 95.5% (inactive) | 100% (inactive) | 97.1% (inactive) | 91.7% (inactive) | -4.02% (inactive) | 95.8 | 91.7 | -0.8% (inactive) | 2.74% (inactive)
COc1cc2nc(C3CCC3)n(NC(=O)C3CCCC(OC)C3)c(=O)c2cc1OC (stereo not given) | 100 | 110% (inactive) | 100% (inactive) | 117% (inactive) | 92.2% (inactive) | -5.31% (inactive) | 97.5 | 92.2 | -9.86% (inactive) | -0.67% (inactive)
Cn1c(=O)c2c(nc(NCCc3ccccc3)n2CC(=O)NCCc2ccccc2)n(C)c1=O | 91 | 90.5% (inactive) | 91% (inactive) | 99.9% (inactive) | 79% (inactive) | 8.86% (inactive) | 70.2 | 79 | -1.05% (inactive) | 9.68% (inactive)
CCN(CCCNC(=O)C1CCCN(S(=O)(=O)c2cnc[nH]2)C1)c1ccccc1 (stereo not given) | 94 | 93% (inactive) | 94% (inactive) | 104% (inactive) | 94.8% (inactive) | 6.6% (inactive) | 88.2 | 94.8 | -1.87% (inactive) | -1.64% (inactive)
CCC(Oc1ccc2ccccc2c1)C(=O)O (stereo not given) | 89.5 | 98.5% (inactive) | 89.5% (inactive) | 85.6% (inactive) | 80.1% (inactive) | -1.54% (inactive) | 81.6 | 80.1 | -3.33% (inactive) | 1.15% (inactive)
COc1ccc(-c2noc(-c3ccccc3C(=O)Nc3cccnc3)n2)cc1OC | 89.5 | 83% (inactive) | 89.5% (inactive) | 80.6% (inactive) | 90.4% (inactive) | 14.8% (inactive) | 75.7 | 90.4 | -3.6% (inactive) | -2.38% (inactive)
CC(Sc1nc(-c2ccccc2)cc(C(F)(F)F)n1)C(=O)N1CCC(C(N)=O)CC1 (stereo not given) | 100 | 87.5% (inactive) | 100% (inactive) | 85.6% (inactive) | 91.1% (inactive) | -1.27% (inactive) | 92.3 | 91.1 | -0.91% (inactive) | 11% (inactive)
O=S(=O)(c1cccc(-c2nnco2)c1)N1CCCC1 | 100 | 116% (inactive) | 100% (inactive) | 114% (inactive) | 95.4% (inactive) | 2.63% (inactive) | 92.8 | 95.4 | -3.33% (inactive) | -7.42% (inactive)
CCC(C)N=C1SCC(C)(/C=N/O)S1 (stereo not given) | 97 | 88.5% (inactive) | 97% (inactive) | 116% (inactive) | 104% (inactive) | 7.86% (inactive) | 95.8 | 104 | -2.37% (inactive) | -0.98% (inactive)
Cc1c(NC2=NC3(CCCCC3)Cc3ccccc32)c(=O)n(-c2ccccc2)n1C | 79.5 | 108% (inactive) | 79.5% (inactive) | 95.5% (inactive) | 92.5% (inactive) | 5.08% (inactive) | 87.5 | 92.5 | -5.13% (inactive) | 2.67% (inactive)
COC(=O)c1c(N)nc(C)n1-c1ccc(OC)cc1 | 86.5 | 91% (inactive) | 86.5% (inactive) | 95.9% (inactive) | 96.1% (inactive) | 4.61% (inactive) | 91.5 | 96.1 | -3.33% (inactive) | -3.77% (inactive)
CSc1nc(C)cc(Oc2ccc(=O)n(C)n2)n1 | 97 | 89.5% (inactive) | 97% (inactive) | 112% (inactive) | 90.5% (inactive) | 11.8% (inactive) | 78.7 | 90.5 | -3.92% (inactive) | -3.28% (inactive)
COC(=O)CCn1nnc(-c2cccs2)n1 | 99.5 | 126% (inactive) | 99.5% (inactive) | 101% (inactive) | 103% (inactive) | 5.5% (inactive) | 97.4 | 103 | 3.73% (inactive) | 4.1% (inactive)
CCOc1cc(C(=O)Nc2ccon2)cc(OCC)c1OCC | 100 | 110% (inactive) | 100% (inactive) | 96.8% (inactive) | 99.4% (inactive) | 2.21% (inactive) | 97.2 | 99.4 | -3.03% (inactive) | -1.17% (inactive)
Cc1ccc(-c2noc(-c3ccccc3C(=O)NCC3CCCO3)n2)cc1 (stereo not given) | 91 | 107% (inactive) | 91% (inactive) | 100% (inactive) | 100% (inactive) | 5.99% (inactive) | 94.4 | 100 | -0.13% (inactive) | -3.97% (inactive)
CCCN(CCC)S(=O)(=O)c1ccc(C(=O)Nc2nnc(-c3cccc(OC)c3)o2)cc1 | 98.5 | 89% (inactive) | 98.5% (inactive) | 8.23% (active) | 15.3% (active) | -7.05% (inactive) | 22.3 | 15.3 | -5.79% (inactive) | -1.64% (inactive)

Compound | viability [1] [%] | Her2 level [2] | viability [3] | viability [4] | viability [5] | differential viability (reversal) ([6]; H69AR cells + 2 uM doxorubicin) | viability [6, 9] [%] | viability [6, 10] [%] | inhibition [7] | inhibition [8]
CC(=O)N1CCc2cc(S(=O)(=O)NC(CC(C)C)C(=O)N3CCn4c3nc3ccccc34)ccc21 (stereo not given) | 88.5 | 87.5% (inactive) | 88.5% (inactive) | 92% (inactive) | 97.6% (inactive) | -3.44% (inactive) | 101 | 97.6 | -4.4% (inactive) | 1.8% (inactive)
CCOc1cc(NC(=O)c2ccco2)c(OCC)cc1NC(=O)Cc1cccc(OC)c1 | 107 | 99.5% (inactive) | 107% (inactive) | 61.2% (inactive) | 86.7% (inactive) | -0.055% (inactive) | 86.7 | 86.7 | 0.68% (inactive) | -6.39% (inactive)
COc1cc(OC)c(OC)cc1CN(C)CCc1ccccn1 | 104 | 107% (inactive) | 104% (inactive) | 96.7% (inactive) | 86.9% (inactive) | -4.87% (inactive) | 91.8 | 86.9 | -1.79% (inactive) | 7% (inactive)
CCSc1nnc(NC(=O)c2nn(C(C)C)c(=O)c3ccccc23)s1 | 99 | 77.5% (inactive) | 99% (inactive) | 81.5% (inactive) | 79.4% (inactive) | -9.27% (inactive) | 88.7 | 79.4 | -5.39% (inactive) | -2% (inactive)
COc1ccc2c(=O)c3c(=O)n(Cc4ccco4)c(C(C)C)nc3oc2c1 | 96 | 93% (inactive) | 96% (inactive) | 101% (inactive) | 99.4% (inactive) | 9.28% (inactive) | 90.1 | 99.4 | -3.73% (inactive) | -9.52% (inactive)
COc1ccc(S(=O)(=O)NCCC(=O)NC2CCCCCCC2)cc1 | 108 | 85.5% (inactive) | 108% (inactive) | 105% (inactive) | 88.6% (inactive) | 2.31% (inactive) | 86.3 | 88.6 | 0% (inactive) | -8.2% (inactive)
CCOC(=O)CSc1nc2cc(C(=O)NCc3ccco3)ccc2c(=O)n1-c1ccc(F)cc1 | 86.5 | 105% (inactive) | 86.5% (inactive) | 71.4% (inactive) | 87.5% (inactive) | 12% (inactive) | 75.6 | 87.5 | -0.93% (inactive) | 12.8% (inactive)
CCC(=O)N(CCCN(C)C)c1nc(-c2cc(OC)ccc2OC)cs1 | 93.5 | 87.5% (inactive) | 93.5% (inactive) | 78.2% (inactive) | 84.6% (inactive) | 11.2% (inactive) | 73.3 | 84.6 | -5.2% (inactive) | 5.08% (inactive)
Cc1ccc(NS(=O)(=O)c2cn(C)cn2)cc1 | 95 | 88% (inactive) | 95% (inactive) | 100% (inactive) | 92.7% (inactive) | 5.86% (inactive) | 86.8 | 92.7 | -2.63% (inactive) | 2.36% (inactive)
CCOC(=O)C(NCc1ccccc1OC)(NC(C)=O)C(F)(F)F (stereo not given) | 116 | 91% (inactive) | 116% (inactive) | 98.8% (inactive) | 91.8% (inactive) | 1.75% (inactive) | 90.1 | 91.8 | -2.6% (inactive) | -0.63% (inactive)
O=c1c2c(-c3ccccc3)csc2nc2n1CCC2 | 81 | 99% (inactive) | 81% (inactive) | 77.2% (inactive) | 79.4% (inactive) | -4.97% (inactive) | 84.4 | 79.4 | 2.84% (inactive) | 29.2% (inactive)
Cc1ccc(S(=O)(=O)N2CCN(S(C)(=O)=O)C2c2ccccc2)cc1 (stereo not given) | 82 | 96% (inactive) | 82% (inactive) | 103% (inactive) | 94.4% (inactive) | -12% (inactive) | 106 | 94.4 | 0.13% (inactive) | 0% (inactive)
CC(=O)c1ccc(-c2nc3ccccc3n2C)o1 | 104 | 81% (inactive) | 104% (inactive) | 96.7% (inactive) | 72.7% (inactive) | 3.04% (inactive) | 69.6 | 72.7 | -6.8% (inactive) | -1.9% (inactive)
Cn1c(=O)c2c(-c3ccccc3)n(CCCN3CCOCC3)cc2n(C)c1=O | 77.5 | 98.5% (inactive) | 77.5% (inactive) | 69.7% (inactive) | 82.2% (inactive) | 10.4% (inactive) | 71.9 | 82.2 | 2.21% (inactive) | -4.29% (inactive)
C=CCn1c(=O)/c(=C/c2ccc(O)cc2)s/c1=C(/C#N)c1nnc2n1CCCCC2 | 93.5 | 103% (inactive) | 93.5% (inactive) | 83.4% (inactive) | 85.5% (inactive) | 8.51% (inactive) | 77 | 85.5 | -5.27% (inactive) | -2.83% (inactive)
O=C(CNS(=O)(=O)c1ccc(Br)s1)N1CCCC1 | 118 | 115% (inactive) | 118% (inactive) | 98.7% (inactive) | 99.9% (inactive) | 9.79% (inactive) | 90.1 | 99.9 | -2.11% (inactive) | 6.89% (inactive)
